{
  "source": "paper PMC5582369",
  "about": "(British Journal of Clinical Pharmacology, 2017)",
  "key": {"[1]": {"target": "T1, NHE3 (Homo sapiens, UniProt P48764)", "T1 sequence (P48764 26-834)": "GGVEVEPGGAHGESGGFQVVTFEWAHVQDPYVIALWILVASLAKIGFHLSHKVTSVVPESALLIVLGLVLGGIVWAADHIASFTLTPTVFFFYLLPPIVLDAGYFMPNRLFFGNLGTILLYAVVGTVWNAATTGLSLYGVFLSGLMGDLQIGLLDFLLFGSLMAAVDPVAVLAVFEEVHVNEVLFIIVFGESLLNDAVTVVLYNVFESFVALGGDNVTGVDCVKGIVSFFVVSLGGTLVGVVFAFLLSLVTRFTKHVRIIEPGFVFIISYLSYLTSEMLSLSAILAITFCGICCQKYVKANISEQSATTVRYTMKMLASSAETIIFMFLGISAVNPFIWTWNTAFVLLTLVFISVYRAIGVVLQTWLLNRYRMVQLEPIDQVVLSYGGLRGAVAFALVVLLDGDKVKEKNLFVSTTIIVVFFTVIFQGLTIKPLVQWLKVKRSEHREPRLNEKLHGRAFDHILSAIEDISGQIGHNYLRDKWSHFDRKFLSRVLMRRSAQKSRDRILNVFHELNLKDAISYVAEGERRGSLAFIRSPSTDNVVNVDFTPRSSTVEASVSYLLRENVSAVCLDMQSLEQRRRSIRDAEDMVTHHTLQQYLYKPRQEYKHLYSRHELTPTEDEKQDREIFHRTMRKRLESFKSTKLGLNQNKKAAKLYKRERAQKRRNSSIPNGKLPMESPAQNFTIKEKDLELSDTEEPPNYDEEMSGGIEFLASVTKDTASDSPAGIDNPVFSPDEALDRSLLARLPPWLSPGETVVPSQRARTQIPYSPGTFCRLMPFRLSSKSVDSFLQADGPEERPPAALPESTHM", "assay": "Stool frequency and consistency", "type": "in vivo, healthy volunteers (human)", "conditions": "mean ± SD over overall tenapanor 15 mg b.i.d. dosing period; day –1: 3.7 ± 1.0"}, "[2]": {"assay": "Safety and tolerability assessments", "type": "in vivo, healthy volunteers (human)", "outline": "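Healthy adults (18–50 y, BMI 18–30 kg m–2, 50–100 kg) got the oral test compound 15 mg twice daily for 4 days, then a single 15 mg dose with a 500 mg probe cephalosporin on day 5, 5–10 min before standardized meals. Adverse events were monitored from screening to follow-up, 7–10 days after the last dose. Vital signs, ECGs, physical exams and clinical labs were also collected.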"}, "[3]": {"assay": "Tenapanor plasma concentration", "type": "in vivo, healthy volunteers (human)", "conditions": "tenapanor 15 mg b.i.d., day 5", "outline": "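Blood was drawn predose and 1, 2 and 4 h after the day-5 morning dose of the test compound (15 mg twice daily from day 1). Plasma was extracted liquid–liquid with a deuterated internal standard, evaporated under nitrogen and reconstituted. Analysis was by LC-MS/MS, validated over 0.500–100 ng ml–1, with a lower limit of quantitation of 0.5 ng ml–1.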"}, "[4]": {"system": "Na+/H+ exchange", "conditions": "healthy volunteers, cited from earlier work"}, "[5]": {"assay": "Cefadroxil plasma pharmacokinetics, phase 1 two-period crossover study", "type": "in vivo, healthy volunteers (human)"}, "[6]": {"system": "PepT1", "conditions": "in vitro; cited from earlier work"}, "[7]": {"conditions": "whole study, all AEs occurred in the tenapanor treatment period"}},
  "data": [
    {"smiles": "CN1Cc2c(Cl)cc(Cl)cc2[C@H](c2cccc(S(=O)(=O)NCCOCCOCCNC(=O)NCCCCNC(=O)NCCOCCOCCNS(=O)(=O)c3cccc([C@@H]4CN(C)Cc5c(Cl)cc(Cl)cc54)c3)c2)C1", "note": "[Tenapanor]", "values": [
      {"measurement": "BSFS score (stool consistency)", "setting": "[1]", "result": "5.4 ± 1.2"},
      {"measurement": "Serious AEs or discontinuations due to AEs", "setting": "[2]; during the study, 28 volunteers", "result": "No serious AEs or discontinuations due to AEs"},
      {"measurement": "Tolerability", "setting": "[2]; tenapanor 15 mg b.i.d., 28 volunteers", "result": "generally well tolerated"},
      {"measurement": "Abdominal distension (n volunteers)", "setting": "[2]; [7]", "result": 4},
      {"measurement": "Abdominal pain (n volunteers)", "setting": "[2]; [7]", "result": 4},
      {"measurement": "Abnormal gastrointestinal sounds (n volunteers)", "setting": "[2]; [7]", "result": 3},
      {"measurement": "Diarrhoea (n volunteers)", "setting": "[2]; [7]", "result": 2},
      {"measurement": "Flatulence (n volunteers)", "setting": "[2]; [7]", "result": 2},
      {"measurement": "Detection of tenapanor in plasma", "setting": "[3]", "result": "not detected in plasma"}
    ]},
    {"smiles": "N=C(N)NC(=O)c1nc(Cl)c(N)nc1N", "note": "[Amiloride]", "values": [
      {"measurement": "Effect on gastrointestinal uptake of amoxicillin", "setting": "[4]", "result": "decrease the gastrointestinal uptake"},
      {"measurement": "Effect on amoxicillin absorption in the gut", "setting": "[4]; jejunal perfusion with amiloride and amoxicillin", "result": "did not affect amoxicillin absorption"}
    ]},
    {"smiles": "CC1=C(C(=O)O)N2C(=O)[C@@H](NC(=O)[C@H](N)c3ccc(O)cc3)[C@H]2SC1", "note": "[Cefadroxil]", "values": [
      {"measurement": "t½ (apparent terminal half-life) of cefadroxil", "setting": "[5]; cefadroxil 500 mg alone, geometric mean (GCV, %), n = 28", "result": "2.0 (11.1) h"},
      {"measurement": "Tmax", "setting": "[5]; human, plasma, oral, 500 mg", "result": 1.5, "unit": "h"},
      {"measurement": "Affinity for PepT1", "setting": "[6]", "result": "moderate affinity"}
    ]}
  ]
}
